Where two headings read alike, the source gives them in different places.
Experiments:
[1] = system: NIH3T3 mouse fibroblast cells; test: MTT cell viability assay in NIH3T3 normal fibroblasts; assay type: cell-based; conditions: read-out: IC50 NIH3T3 normal mouse fibroblasts
Procedure, shortened: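 NIH3T3 fibroblasts from ATCC, kept in DMEM with 10% FBS at 37 °C, 5% CO2. Seeded at 5 × 10³ cells/well in triplicate and exposed to a range of test compound concentrations for 48 h; DMSO diluted in medium at matching levels set 100% viability. MTT in medium for 4 h, formazan dissolved in 1:1 methanol/DMSO, A560 read minus 670 nm background.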

[2] = system: SCC-9 cells (human tongue oral squamous cell carcinoma); test: MTT cell viability assay in SCC-9 cells; assay type: cell-based; conditions: for IC50: read-out: IC50 SSC9 oral squamous cell carcinoma; for Selectivity index (S.I.): IC50 in NIH3T3 / IC50 in SCC-9
Procedure, shortened: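 SCC-9 tongue OSCC cells from ATCC, grown in 1:1 DMEM/F12 with 10% FBS and 400 ng/mL hydrocortisone, 37 °C, 5% CO2. Plated at 5 × 10³ cells/well in triplicate, 48 h with graded test compound doses against matched DMSO (100% viability). MTT for 4 h, formazan in methanol/DMSO 1:1, absorbance 560 nm minus 670 nm. S.I. = IC50 NIH3T3 / IC50 SCC-9.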

SCC-9 cells = test: Cell cycle progression and cell death, propidium iodide flow cytometry; assay type: cell-based, human; conditions: 48 h, compared to negative control

| SMILES | IC50 ([1]; Mus musculus, NIH3T3, 48 h) [µM] | IC50 ([2]; Homo sapiens, SCC-9, 48 h) [µM] | Selectivity index (S.I.) [2] | Effect on DNA fragmentation (SCC-9 cells) | Effect on cells in G2/M phases (SCC-9 cells) | Effect on proportion of cells in G0/G1 phase (SCC-9 cells) | IC50 ([1]; MTT, 48 h treatment) [µM] | IC50 ([2]; MTT, 48 h treatment) [µM] |
| --- | --- | --- | --- | --- | --- | --- | --- | --- |
| O=C1C=C(OCC#C[Te]c2ccccc2)C(=O)c2ccccc21 [Compound 10a, 2-((3-(Phenyltellanyl)prop-2-yn-1-yl)oxy)naphthalene-1,4-dione] | 5.83 | 1.65 | 3.53 | increased DNA fragmentation | no apparent alteration in the percentage of cells in the G2/M phases | significantly decreased the proportion of cells in the G0/G1 phase | – | – |
| O=C1C=C(OCC#C[Se]c2ccc3ccccc3c2)C(=O)c2ccccc21 [Compound 9g, 2-((3-(Naphthalen-2-ylselanyl)prop-2-yn-1-yl)oxy)naphthalene-1,4-Dione] | – | 68.2 | – | – | – | – | – | – |
| COc1cccc2c1C(=O)c1c(O)c3c(c(O)c1C2=O)C[C@@](O)(C(=O)CO)C[C@@H]3O[C@H]1C[C@H](N)[C@H](O)[C@H](C)O1 [doxorubicin, reference compound] | 1.66 | 2.71 | 0.61 | – | – | – | – | – |
| COc1ccc([Se]C#CCOC2=CC(=O)c3ccccc3C2=O)cc1 [Compound 9c, 2-((3-((4-Methoxyphenyl)selanyl)prop-2-yn-1-yl)oxy)naphthalene-1,4-dione] | 27.2 | 24.8 | 1.10 | – | – | increased numbers of cells in the G0/G1 phase | – | – |
| O=C1C=C(OCC#C[Se]c2ccccc2)C(=O)c2ccccc21 [Compound 9a, 2-((3-(Phenylselanyl)prop-2-yn-1-yl)oxy)naphthalene-1,4-dione] | 83.6 | 31.9 | 2.62 | – | – | – | – | – |
| O=C1C=C(OCC#C[Se]c2ccc(Cl)cc2)C(=O)c2ccccc21 [Compound 9e, 2-((3-((4-Chlorophenyl)selanyl)prop-2-yn-1-yl)oxy)naphthalene-1,4-dione] | – | 65.4 | – | – | – | – | – | – |
| O=C1C=C(OCC#C[Te]c2ccc(Cl)cc2)C(=O)c2ccccc21 [Compound 10c, 2-((3-((4-Chlorophenyl)tellanyl)prop-2-yn-1-yl)oxy)naphthalene-1,4-dione] | 4.9 | 2.89 | 1.70 | increased DNA fragmentation | marked reduction of cells in the G2/M phases | – | – | – |
| Cc1ccc([Se]C#CCOC2=CC(=O)c3ccccc3C2=O)cc1 [Compound 9b, 2-((3-(p-Tolylselanyl)prop-2-yn-1-yl)oxy)naphthalene-1,4-dione] | 8.93 | 17.1 | 0.52 | – | – | – | – | – |
| C#CCOC1=C(Sc2ccccc2)C(=O)c2ccccc2C1=O [Compound 11, 2-(Phenylthio)-3-(prop-2-yn-1-yloxy)naphthalene-1,4-dione] | – | 62.3 | – | – | – | – | – | – |
| Cc1cc(C)c([Se]C#CCOC2=CC(=O)c3ccccc3C2=O)c(C)c1 [Compound 9h, 2-((3-(Mesitylselanyl)prop-2-yn-1-yl)oxy)naphthalene-1,4-dione] | – | 49 | – | – | – | – | – | – |
| O=C1C=C(OCC#C[Se]c2ccc(F)cc2)C(=O)c2ccccc21 [Compound 9d, 2-((3-((4-Fluorophenyl)selanyl)prop-2-yn-1-yl)oxy)naphthalene-1,4-dione] | 24.2 | 23.5 | 1.03 | – | – | – | – | – |
| CCCC[Se]C#CCOC1=CC(=O)c2ccccc2C1=O [Compound 9i, 2-((3-(Butylselanyl)prop-2-yn-1-yl)oxy)naphthalene-1,4-dione] | – | 37.4 | – | – | – | – | – | – |
| O=C1C=C(OCC#C[Se]c2ccc(C(F)(F)F)cc2)C(=O)c2ccccc21 [Compound 9f, 2-((3-((4-(Trifluoromethyl)phenyl)selanyl)prop-2-yn-1-yl)oxy)naphthalene-1,4-dione] | 56.5 | 31.7 | 1.78 | increased DNA fragmentation | marked reduction of cells in the G2/M phases | increased numbers of cells in the G0/G1 phase | – | – |
| Cc1ccc([Te]C#CCOC2=CC(=O)c3ccccc3C2=O)cc1 [Compound 10b, 2-((3-(p-Tolyltellanyl)prop-2-yn-1-yl)oxy)naphthalene-1,4-dione] | 2.27 | 4 | 0.57 | increased DNA fragmentation | no apparent alteration in the percentage of cells in the G2/M phases | significantly decreased the proportion of cells in the G0/G1 phase | – | – |
| N.N.O=C([O-])C1(C(=O)[O-])CCC1.[Pt+2] [carboplatin, reference compound] | – | – | 0.27 | – | – | – | 156 | 572 |
